Insulin prom act = TRM-6 insulin promoter activation; activation, % at 2 µM; TRM-6 cells, insulin promoter eGFP reporter, imaging; plate-scaled: unstimulated 0, stimulated control 100; 130,000 compounds, 0.81% hits;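 active means activation at 2 µM above a set limit, confirmed on inspection of the cell images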;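 further: share of cells whose green reporter signal exceeds an intensity cutoff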
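Material: Human fetal islet-derived TRM-6 cells with tamoxifen-inducible insulin promoter–eGFP reporter | Medium: Low-glucose (5.5 mM) medium with tamoxifen | Probe or stimulus: Tamoxifen inducer, 0.75 µM, in seeding medium | Schedule: Tamoxifen pre-incubation 15 h overnight, then compound exposure 48 h at 37 °C | Detection: High-content imaging of fixed cells with Hoechst nuclear stain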
The depositor's hits bear a star. Only a selection was taken, and hits are over-represented in it overall.

`CC1CCCCN1C(=O)CNCC1CCCO1` (centres undefined) gave Insulin prom act 8.
For COc1ccc(NC(=O)c2sc3nc(Cc4ccccc4)cc(C(F)(F)F)c3c2N)cc1OC the results were Insulin prom act 5.
`C/C(=N\Nc1nc(Cl)c(Cl)cc1Cl)c1ccc(S(=O)(=O)NCc2ccco2)cc1` gave Insulin prom act 6.
`CCOc1ccc(C(=O)NCC(c2cccs2)N(C)C)cc1` (centres undefined) gave Insulin prom act 6.
`COCCCN(C(=O)Nc1cccc(Cl)c1)C(C)c1ccccn1` (centres undefined) gave Insulin prom act 642*.
S=c1[nH]nc(Cc2cccc3ccccc23)n1-c1ccccc1 was read as Insulin prom act -3.
`Cn1c(=O)[nH]c(=O)c2c1nc(CN1CCN(c3ccc(F)cc3)CC1)n2CCc1ccccc1` gave Insulin prom act 329.
Screening CC1CC(C)CN(C(=O)c2cc3cc(Br)cc(Br)c3o2)C1 (centres undefined) returned Insulin prom act 8.
For O=C(Cn1cc(C(=O)C(F)(F)F)c2ccccc21)NCc1ccco1 the results were Insulin prom act 6.
For CCC(=O)Nc1cccc(C(=O)OCc2cccc([N+](=O)[O-])c2)c1 the results were Insulin prom act 6.
Screening O=C(Nc1ccc2c(c1)OCO2)c1ccc(CN2CCOCC2)cc1 returned Insulin prom act 8.
`CC1=NN(c2ccccc2)C(=O)/C1=C/C=C/c1ccc(N(C)C)cc1` gave Insulin prom act 0.
For C=CCn1c(CCNC(=O)c2cccs2)nnc1SCC(=O)Nc1cccc(C(C)=O)c1 the results were Insulin prom act 219.
Screening COC(=O)c1nn(-c2ccccc2)c(Sc2ccc(Br)cc2)c1/C=N/O returned Insulin prom act 6.
For CC1(C)CC(NC(=O)C23CCC(C)(C(=O)C2)C3(C)C)CC(C)(C)N1 (centres undefined) the results were Insulin prom act 9.
`Cc1nn(Cc2ccc(Cl)cc2Cl)c(C)c1NC(=O)Cn1nc([N+](=O)[O-])c(Cl)c1C` gave Insulin prom act 650*.
`COc1ccc(CCNC2CC(=O)N(N(C)C)C2=O)cc1OC` (centres undefined) gave Insulin prom act -3.
Cc1cc(Cl)ccc1OCC(=O)N1CCCCC1 was read as Insulin prom act -7.
CSc1nsc(/C=C/Nc2ccc(O)cc2C)c1C#N was read as Insulin prom act 809*.
For C=CCn1c(Cc2cccs2)nnc1SC/C=C/c1ccccc1 the results were Insulin prom act 81*.
`CCCn1nnc(NC(=O)c2ccc(OCC)c(Cl)c2)n1` gave Insulin prom act 623*.
CN1C(=O)CC(N2CCN(c3ccccc3)CC2)C1=O (centres undefined) was read as Insulin prom act 0.
Screening COc1ccc(C(=O)OCC(=O)Nc2ccc(F)cc2F)cc1OC returned Insulin prom act -3.
For CN=C(C)c1c(O)c2ccccc2oc1=O the results were Insulin prom act 3.
`Cc1c(NC(=O)C(C)OC(=O)c2ccc([N+](=O)[O-])s2)c(=O)n(-c2ccccc2)n1C` (centres undefined) gave Insulin prom act 136.
Screening COc1cc2c(cc1OC)C(CC#N)=NC(C)(C)C2 returned Insulin prom act 6.
Screening Cc1cnc(NC(=O)CSC(=S)N2CCOCC2)s1 returned Insulin prom act -3.
Screening COCCCNC(=S)NNC(=O)c1ccccn1 returned Insulin prom act 0.
For CCOc1cc(CNCCCN2CCOCC2)ccc1OCC(=O)NC(C)(C)C the results were Insulin prom act -6.
`O=C(Cc1ccccc1)Nc1ccc(CN2CCOCC2)cc1` gave Insulin prom act 6.
COC(=O)C1=C(C)NC(=O)NC1c1ccc(-c2ccc(F)cc2)o1 (centres undefined) was read as Insulin prom act -6.
Screening CCOC(=O)CNC(=O)CSc1nnc(-c2ccccc2)n1Cc1ccco1 returned Insulin prom act -6.
Cc1noc(NS(=O)(=O)c2ccc(NC(=O)CSc3n[nH]c(-c4ccccc4)n3)cc2)c1C was read as Insulin prom act 154*.
`C=CCn1c(SCCOc2ccc(OC)cc2)nnc1C(C)NC(=O)c1ccc(OC)cc1` (centres undefined) gave Insulin prom act 10.
For COC(=O)c1cc(CNC(=O)c2cccc(Cl)c2Cl)ccc1OC the results were Insulin prom act 7.
`CC(=O)c1ccc(NC(=O)c2cccs2)cc1` gave Insulin prom act -3.
For COc1cc(CNCc2cccs2)ccc1OCC(=O)NC(C)(C)C the results were Insulin prom act 125*.
Screening Cc1ccccc1N1CN(Cc2ccco2)CNC1=S returned Insulin prom act -3.
For Cc1ccc(N2C(=O)NC(NC(=O)C3CC3)(C(F)(F)F)C2=O)cc1 (centres undefined) the results were Insulin prom act -7.
`O=C(C1=C(O)C(=O)N(CCCN2CCOCC2)C1c1ccccn1)c1cc2ccccc2o1` (centres undefined) gave Insulin prom act 0.
`O=C(CNC(=O)c1ccccc1)OCc1ccc([N+](=O)[O-])cc1` gave Insulin prom act -7.
`CCC(C)(C)NC(=O)C(c1cccn1C)N(C(=O)Cn1nnc2ccccc21)c1ccc(OC)cc1OC` (centres undefined) gave Insulin prom act 170.
For Cc1ccc(C2=NN(CC(=O)NCc3ccccn3)C(=O)CC2)cc1 the results were Insulin prom act 5.
Cc1cc2c(c(SCC#N)n1)C(=O)OC2 was read as Insulin prom act 4.
Screening C=C(C)COc1ccc2c3c(c(=O)oc2c1OCC(=C)C)CCC3 returned Insulin prom act 143*.
Screening O=S(=O)(c1ccc(S(=O)(=O)N(Cc2ccccc2)Cc2ccco2)cc1)N1CCCC1 returned Insulin prom act 494*.
For O=C1CCc2cc(S(=O)(=O)NC(Cc3ccccc3)C(=O)N3CCN(c4ccccn4)CC3)ccc2N1 (centres undefined) the results were Insulin prom act -7.
Screening C=CCn1c(=NC(=O)CN2C(=O)CCC2=O)sc2cc(S(N)(=O)=O)ccc21 returned Insulin prom act 0.
`Cc1cccc(C)c1NC(=O)CN(C)C(=O)C(c1ccccc1)c1ccccc1` gave Insulin prom act 7.
CCc1ccc(-c2nc(CN3CCCC(C(=O)NCCc4ccc(OC)c(OC)c4)C3)c(C)o2)cc1 (centres undefined) was read as Insulin prom act 121*.
Screening C=CCn1c(CNC(=O)c2ccco2)nnc1SCC(=O)c1ccccc1 returned Insulin prom act 255*.
Screening CC(=O)Nc1ccc(/C(C)=N/NC(=O)c2ccccc2Cl)cc1 returned Insulin prom act -6.
Cc1cc2nc(CSc3ccc(Cl)cc3)cc(=O)n2[nH]1 was read as Insulin prom act 2.
`Cc1ccc(S(=O)(=O)Nc2cc(Cl)c(O)cc2C)cc1` gave Insulin prom act 9.
O=Nc1c(O)n(Cc2ccc(Cl)c(Cl)c2)c2ccccc12 was read as Insulin prom act -8.
`COc1ccc2[nH]c(=O)c(CN(C(C)=O)c3cccc(C)c3)cc2c1` gave Insulin prom act -91.

Screens as filed in PubChem.
